High-throughput results (PubChem)
Most compounds without a hit are left out; they make up all but 2.8% or so of the library.
NPY1 pot ag: NPY-Y1 receptor potentiators or agonists, primary screen, cell-based. Neuropeptide Y receptor type 1 (Homo sapiens), P25929. NPY-Y1 expressing cells, potentiator/agonist activation. activation, % at 3.6 µM. hit rate 0.37% among 220,000. AID 1304, 2008; in the data active means activation above about 33%, passing the limit was not always enough;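 further: cells stimulated with NPY at EC10 then isoproterenol at EC100; 0% = low agonist plus stimulus and 100% = saturating agonist plus stimulus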
EP2 mod: EP2 receptor modulators, cAMP readout, primary screen, cell-based, HTRF cAMP, PGE2 stimulation; Prostaglandin E2 receptor EP2 subtype (Homo sapiens), P43116; EP2-expressing cells, cAMP HTRF FRET, PGE2 co-stimulation; induction, % at 25 µM; hit rate 0.83% among 260,000;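 active means compounds whose cAMP rise, as percent of the full-agonist control response, exceeds 60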;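 further: rat C6 glioma line stably carrying human EP2 under a CMV promoter; the protocol text gives 20 µM as final concentration; 100% = response of wells given 1 µM PGE2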
NPY-Y2 PAM-ag: NPY-Y2 potentiators or agonists, primary screen, cell-based; Neuropeptide Y receptor type 2 (Homo sapiens), P49146; cells expressing NPY-Y2, potentiator/agonist read-out; activation, % at 3.6 µM; hit rate 0.45% among 220,000; AID 1359, 2008; in the data active means activation above about 27%;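 further: cells stimulated with NPY near EC25 plus isoproterenol at EC100; 0% = vehicle plus submaximal agonist and 100% = vehicle plus saturating agonist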
Target sequence (P49146 whole entry, looked up): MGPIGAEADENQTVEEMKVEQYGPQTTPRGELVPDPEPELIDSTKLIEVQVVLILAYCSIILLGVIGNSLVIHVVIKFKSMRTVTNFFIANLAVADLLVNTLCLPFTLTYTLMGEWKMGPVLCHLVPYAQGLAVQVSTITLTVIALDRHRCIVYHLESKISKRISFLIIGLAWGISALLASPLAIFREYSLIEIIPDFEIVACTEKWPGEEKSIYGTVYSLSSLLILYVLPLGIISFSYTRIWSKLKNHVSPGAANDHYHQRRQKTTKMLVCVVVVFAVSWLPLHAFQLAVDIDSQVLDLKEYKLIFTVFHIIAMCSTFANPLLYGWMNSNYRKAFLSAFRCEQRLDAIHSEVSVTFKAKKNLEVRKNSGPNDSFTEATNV
NPY Y2 blocker: NPY-Y2 receptor antagonists, primary screen, cell-based; hit rate 0.99% among 140,000; inhibition, % at 2.7 µM; Neuropeptide Y receptor type 2 (Homo sapiens), P49146; NPY-Y2 expressing cells, antagonist mode; in the data active means inhibition above about 17%;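 further: 0% = vehicle with agonist challenge and 100% = reference antagonist with challenge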
EP2 antag: human EP2 receptor antagonists, primary screen, TR-FRET cAMP, C6 glioma cells; C6 glioma cells expressing human EP2; cells stimulated with saturating PGE2; inhibition, % at 25 µM; hit rate 0.52% among 260,000; AID 1422, 2008;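 active means percent inhibition above 40 after rounding to a whole number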;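 further: rat C6 glioma host cells with rolipram phosphodiesterase inhibitor present; the protocol text gives 20 µM as final concentration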
NPY-Y1 antag: NPY-Y1 receptor antagonists, primary screen, cell-based | Neuropeptide Y receptor type 1 (Homo sapiens), P25929 | HEK293-CNG Y1 cells, membrane potential fluorescence; NPY at EC95, then isoproterenol | inhibition, % at 3.6 µM | hit rate 1% among 200,000 | AID 1040, 2008;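 active means inhibition above the campaign mean inhibition of all tested compounds plus 3 SD, cut at about 20% in these data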;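 further: 0% = DMSO wells given NPY plus isoproterenol and 100% = isoproterenol alone without NPY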
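Material: HEK293 Y1/CNG channel cell line; also added: NPY (25 nM), isoproterenol (1 µM), Ro 20-1724 (25 µM); doses: one concentration, 3.6 µM, in 0.4% DMSO; schedule: compound incubation 1 h at room temperature, readout 45 min post-stimulation; technique: membrane potential fluorescence; measure: fluorescence ratio normalized to % inhibition between controls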
EP2 confirm: cAMP induction in EP2, EP4, beta2-AR and parental cells, confirmation, counter-screen for EP2 modulator project, cell-based, five parallel assays, C6 glioma, HEK293 | shares compounds with EP2 mod | cAMP HTRF induction; plus low (about EC15) PGE2 agonist | calls only at 20 µM (by protocol) | hit rate 47% among 1,300;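 active means cAMP induction above 50% in the main assay while under 30% in all four parallel counter assays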;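 further: rat C6 glioma cells stably expressing human EP2 receptor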
An asterisk follows results filed as active; i = inactive; . = no result shown; + = active, no number.

SMILES	NPY1 pot ag	EP2 mod	NPY-Y2 PAM-ag	NPY Y2 blocker	EP2 antag	NPY-Y1 antag	EP2 confirm
Cc1ccc2nc(SC(C)C(=O)N3CCCC3)[nH]c2c1 (centres undefined)	-10	3	2	1	16	4	.
CCCOc1cccc(C2C(C(=O)c3ccco3)=C(O)C(=O)N2Cc2cccnc2)c1 (centres undefined)	.	12	.	.	12	.	.
CCCN(CCC)C(C)C(=O)NCC1(c2ccccc2)CCCC1 (centres undefined)	-13	74*	-3	.	1	6	+
CCCC(=O)N1CCN(c2ccc(NC(=O)c3ccc([N+](=O)[O-])o3)cc2Cl)CC1	-20	-47	-4	.	27	4	.
Cc1ccccc1N(CC(=O)NC1CCCC1)C(=O)c1oc(C(C)(C)C)cc1C	13	5	14	10	-6	15	.
Cc1oc2ccc(OCC(=O)NN)cc2c1C(=O)OC(C)C	.	-40	.	.	6	.	.
COc1cccc(C2=NN(C(=O)c3cccs3)C(O)(C(F)(F)F)C2)c1 (centres undefined)	-29	86*	-22	.	9	8	+
Cc1ccc(CN(C(=O)Cn2nnc3ccccc32)C(C(=O)NCc2ccco2)c2ccc(C)o2)cc1 (centres undefined)	-3	50	-6	2	15	1	.
CCCN1C(=O)/C(=C/c2ccc(N3CCOCC3)cc2)NC1=S	13	-42	18	.	10	-5	.
O=C(Nc1cc2ccccc2cc1NC(=O)c1ccco1)c1ccco1	.	10	.	.	7	.	.
NC(=O)c1cccn1Cc1ccccc1Cl	-2	-3	10	6	3	5	.
CC(=O)N1c2ccc(C(=O)c3ccccc3)cc2NC2=C(C(=O)CC(C)(C)C2)C1c1ccco1 (centres undefined)	.	-7	.	.	9	.	.
COc1cc(C=C2C(=O)NC(=O)NC2=O)cc(I)c1O	.	29	.	.	6	.	.
Oc1ccccc1-c1nc(N2CCCC2)c2ccccc2n1	3	75*	-11	3	8	7	i
C=C[C@@](C)(O)CCC1C(=C)C[C@H](O)C2C(C)(C)CCCC12C (some centres undefined)	.	79*	.	.	10	.	+
O=S(=O)(N/N=C/c1ccc2c(c1)OCCO2)c1ccc(Cl)cc1	1	-29	-20	13	6	3	.
CCOc1nc2cccc(C(=O)OC(C)OC(=O)OC3CCCCC3)c2n1Cc1ccc(-c2ccccc2-c2nn[nH]n2)cc1 (centres undefined)	.	59	.	.	10	.	i
NC(=O)CSc1nc2c(c(=O)n1-c1ccccc1)C1(CCCCC1)Cc1ccccc1-2	-9	43	-7	-2	12	-6	.
COc1c(O)ccc(/C=C(\C#N)c2nc3ccccc3[nH]2)c1[N+](=O)[O-]	11	79*	10	1	2	2	+
Cc1ccc(S(=O)(=O)N2c3ccccc3OCC2C(C)(C)C)cc1 (centres undefined)	-26	88*	-12	4	5	11	+
O=c1c2c(nc3n1CCCCC3)-c1ccccc1CC21CCCCC1	-4	66*	-17	3	6	-1	+
Cc1sc2nc(C3CC3)n(C3CCN(C(=O)C4CC4)CC3)c(=O)c2c1C	.	34	.	.	.	.	.
O=C(CSc1nnc(-c2ccccn2)n1Cc1ccco1)c1ccccc1	-3	20	-2	3	6	0	.
CCC1Oc2ccc(C)cc2N(Cc2cccc(C)c2)C1=O (centres undefined)	4	75*	16	4	6	0	+
CC(=O)N1C(=O)CCN1c1ccccc1	.	-10	.	.	22	.	.
SMILES	NPY1 pot ag	EP2 mod	NPY-Y2 PAM-ag	NPY Y2 blocker	EP2 antag	NPY-Y1 antag	EP2 confirm
C=CCOc1ccc(C(=O)N2CCC(C(=O)c3cccnc3)CC2)cc1	.	-34	.	.	.	.	.
CCOC(=O)c1c(-c2ccc(C)o2)csc1NC(=O)CN1CCCCC1	-32	66*	-22	.	4	10	i
O=C(N/N=C/c1cccc(F)c1)NC1CCCCC1	-4	85*	2	1	5	3	+
O=C1NC2(CCN(C(=O)c3cc(-c4ccco4)[nH]n3)CC2)Nc2ccccc21	.	7	.	.	6	.	.
N#CC1=C(N)SC(N)=C(C#N)C1c1ccoc1	-34	68*	1	3	34	0	i
CCOC(=O)c1cc(C)sc1NC(=O)c1ccc(Cl)s1	12	65*	-2	4	7	12	+
CCCOC(=O)c1ccccc1NC(=O)c1c(O)c2ccccc2n(C)c1=O	.	37	.	.	8	.	.
O=C(CSc1nc2cc(Cl)ccc2s1)N1CCCc2ccccc21	-30	68*	-28	11	4	12	+
NC(=O)CSc1nc(-c2ccccc2)c(-c2ccccc2)o1	12	67*	19	1	3	-3	+
CCN(c1cccc(C)c1)S(=O)(=O)c1ccc2c3c(cccc13)C(=O)N2	-3	79*	-2	-1	15	-6	+
Cc1ccc2c(c1)N(S(=O)(=O)c1ccc(F)cc1)C(C(C)(C)C)CO2 (centres undefined)	-17	77*	-6	4	9	10	+
CCc1ccc(NC(=O)/C(C#N)=C/c2cc3ccc(C)cc3nc2N2CCOCC2)cc1	-16	24	-10	2	8	-3	.
O=C(c1ccc2c(c1)OCO2)N(Cc1cccs1)C1(C(=O)NC2CCCCC2)CCCCC1	-10	71*	-13	37*	4	55*	i
Cc1cc(C(F)(F)F)n2nc(-c3sccc3-n3cccc3)cc2n1	-9	33	-15	1	.	5	.
COc1ccc(S(=O)(=O)N2CCCC(C)C2)c(C)c1C (centres undefined)	.	13	.	.	11	.	.
Cc1c(Nc2scc(-c3ccccc3)[n+]2-c2ccccc2)c(=O)n(-c2ccccc2)n1C	22	17	12	.	6	5	.
CCCn1c(SCC(=O)c2ccc(Cl)cc2)nc2c1c(=O)[nH]c(=O)n2C	.	-25	.	.	4	.	.
Cn1c(=O)c2c(nc(SCC(=O)N3CCc4ccccc4C3)n2C)n(C)c1=O	-18	82*	15	0	8	-1	i
CN(c1ccccc1)c1nc(-n2ccnc2)nc(-n2ccnc2)n1	2	26	-7	0	.	5	.
Cc1ccccc1Cn1c2ccccc2c2cn[nH]c(=O)c21	-8	62*	-3	4	-7	1	+
O=C(CSc1cccc[n+]1[O-])Nc1ccc(C(F)(F)F)cc1[N+](=O)[O-]	-1	8	8	.	10	-1	.
FC(F)(F)c1nnc(-c2ccccc2)nc1Sc1ccccc1	-17	75*	-9	0	20	4	i
CC(=O)Nc1ccccc1Sc1ccccc1	-8	20	-5	2	6	-7	.
CCc1nn(CC(N)=O)c(=O)c2cc3oc(C)cc3n12	.	-11	.	.	4	.	.
Cc1ccnc(N2C(=O)c3ccccc3C2Nc2ccccc2Cl)c1 (centres undefined)	-10	48	3	1	9	4	.
